Compounds with a hit are over-represented: about 0.97% of the library has one in this group of screens.
A3A deaminase – APOBEC3A ssDNA deaminase inhibitors, primary screen, selectivity assay for APOBEC3G inhibitor project, biochemical, FAM/TAMRA oligo cleavage fluorescence. DNA dC->dU-editing enzyme APOBEC-3A (Homo sapiens), P31941. recombinant A3A, FAM/TAMRA ssDNA deamination fluorescence. inhibition, % at 20 µM. 330,000 compounds, 0.41% hits;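 active = at least 40% inhibition at 20 µM here, with at most 30% in a related deaminase screen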
Target sequence (P31941 whole entry, looked up): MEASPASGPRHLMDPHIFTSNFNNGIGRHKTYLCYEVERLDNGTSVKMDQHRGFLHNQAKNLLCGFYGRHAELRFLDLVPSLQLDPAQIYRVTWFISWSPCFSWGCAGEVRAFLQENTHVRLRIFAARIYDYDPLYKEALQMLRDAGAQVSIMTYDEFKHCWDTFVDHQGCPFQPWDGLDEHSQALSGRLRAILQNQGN
UCH37 DUB inh – inhibitors of human UCH37 deubiquitinase, primary screen, biochemical, Ub-AMC cleavage, fluorescence. AID 588478, 2011. purified proteasome/UCH37. 330,000 compounds, 0.33% hits. inhibition, % (no concentration beside the values). Ubiquitin carboxyl-terminal hydrolase isozyme L5 (Homo sapiens), Q9Y5K5;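 active = mean inhibition over replicate wells above about 20%, limit read from the data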
Target sequence (Q9Y5K5 whole entry, looked up): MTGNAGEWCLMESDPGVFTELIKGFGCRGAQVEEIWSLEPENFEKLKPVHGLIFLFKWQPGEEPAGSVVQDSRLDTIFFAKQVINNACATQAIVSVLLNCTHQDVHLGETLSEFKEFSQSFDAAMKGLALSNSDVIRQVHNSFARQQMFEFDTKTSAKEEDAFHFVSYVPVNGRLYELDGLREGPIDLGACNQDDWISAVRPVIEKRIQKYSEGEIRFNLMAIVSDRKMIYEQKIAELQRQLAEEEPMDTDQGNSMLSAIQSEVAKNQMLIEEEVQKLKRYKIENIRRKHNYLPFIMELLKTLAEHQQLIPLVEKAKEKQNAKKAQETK
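system = Proteasome-associated human UCH37 deubiquitinase | amount = 0.15 nM proteasome as dispensed | medium = pH 7.4 Tris-HCl (50 mM) with ovalbumin, ATP-MgCl2, DTT | incubation = 30 min preincubation with enzyme, 25 min cleavage at room temperature | detection = AMC fluorescence 355/460 nm | read-out basis = percent inhibition | controls = no-proteasome and no-compound wells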
JMJD2C inh – inhibitors of GASC-1 histone demethylase, primary screen, biochemical, fluorescence, DELFIA europium; Lysine-specific demethylase 4C (Homo sapiens), Q9H3R0; GST-JMJD2C(1-420) H3K9me3 demethylation; inhibition, % at 2.35 µM; 330,000 compounds, 0.069% hits;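 active = more than half of a compound's replicate wells show inhibition beyond 50%, single wells judged on their own value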;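 also: signal counts dimethyl H3K9 product captured on neutravidin plate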
APOBEC3G inh – APOBEC3G DNA deaminase inhibitors, primary screen, biochemical, fluorescence, single-stranded DNA substrate, uHTS. inhibition, % at 20 µM. 330,000 compounds, 0.28% hits. recombinant A3G, ssDNA deamination FAM/TAMRA fluorescence. DNA dC->dU-editing enzyme APOBEC-3G (Homo sapiens), Q9HC16;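 active = inhibition of at least 40% at 20 µM, with no more than 30% in the related APOBEC3A deaminase screen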
A3A conf – APOBEC3A deaminase inhibitors, retest, confirmation, selectivity assay for APOBEC3G inhibitor project, biochemical, single concentration, fluorescence readout; inhibition, % at 20 µM; recombinant A3A, ssDNA deaminase UDG fluorescence assay; AID 493151, 2011; shares compounds with A3A deaminase; 1,400 compounds, 63% hits;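 active = inhibition reaching a set limit, 80% of the first screen's cutoff, at 20 µM in any replicate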
UDG A3A counter – E. coli UDG inhibitors, confirmation, counter-screen for APOBEC3A inhibitor project, biochemical, single concentration, fluorescence, FAM/TAMRA oligo | shares compounds with A3A deaminase | UDG counterscreen, FAM/TAMRA uracil oligo fluorescence | inhibition, % at 20 µM | 1,000 tested, under 10 active; call rule not given here
Each line names hits and unclear results; the compound was inactive in the other large screens (follow-up assays come after a bar, where shown).

O=C(NCCc1ccccc1)c1cc2ncc(Br)cn2n1	A3A deaminase 76 | A3A conf 44 | UDG A3A counter inactive
CCCCn1c(N)c(N(CCOC)C(=O)c2cc(-c3ccco3)nc3ccccc23)c(=O)[nH]c1=O	A3A deaminase 42 | A3A conf 30 | UDG A3A counter inactive
COc1cc(C2C(C(=O)c3ccc(C)o3)=C(O)C(=O)N2c2cc(C)on2)cc(OC)c1OC (stereo not given)	none
CC(=O)Nc1ccc(S(=O)(=O)NNC(=O)c2ccc3c(c2)OCO3)cc1	none
Cc1cc(F)ccc1NC(=O)C1CCCO1 (stereo not given)	A3A deaminase 57 | A3A conf inactive | UDG A3A counter inactive
CC(=NNC(=O)COc1ccc2ccccc2c1)c1cccs1	none (no result: A3A deaminase, JMJD2C inh, APOBEC3G inh)
CC(=NNC(=O)CNc1ccc(C)cc1)c1ccc(Br)s1	none (no result: A3A deaminase, JMJD2C inh, APOBEC3G inh)
O=C1C(Nc2ccccc2)=C(N2CCCCC2)C(=O)c2ccccc21	none
CCN1CCN(c2ccc(S(=O)(=O)N3CCCCC3)cc2NC(=O)c2cccc(OC(F)F)c2)CC1	none
CC(CC(=O)Nc1ccc(N(C)C)cc1)=NNC(=O)c1ccc(C(C)(C)C)cc1	none (no result: A3A deaminase, JMJD2C inh, APOBEC3G inh)
CNC(=O)NC(=O)CSc1nnc(-c2ccco2)n1Cc1ccccc1	none
COc1ccc(C=NNC(=O)c2cccc(NC(=O)c3ccccc3Cl)c2)cc1	none (no result: A3A deaminase, JMJD2C inh, APOBEC3G inh)
CCn1c(SCC(=O)N2CCc3ccccc32)nnc1-c1ccncc1	A3A deaminase 49 | A3A conf inactive
CCNC(=O)COC(=O)c1cc(-c2ccco2)nc2ccccc12	A3A deaminase 53 | A3A conf 34 | UDG A3A counter inactive
O=[N+]([O-])c1ccc2c(c1)C(O)n1ncnc1S2 (stereo not given)	none
C[n+]1ccccc1/C=C/c1ccc([N+](=O)[O-])cc1	A3A deaminase 57 | A3A conf 62
Cc1c(C(=O)NN=Cc2ccncc2)no[n+]1[O-]	none (no result: A3A deaminase, JMJD2C inh, APOBEC3G inh)
Cc1ccc(C2=N/C(=C\N3CCCCC3)C(=O)O2)cc1	none
Cc1ccc2c(c1)C1CN(C)CCC1N2CC(=O)N(C)c1ccccc1 (stereo not given)	A3A deaminase 51 | A3A conf 50 | UDG A3A counter inactive
CN(CCCS(=O)(=O)[O-])c1ccc(/C=C/c2ccc3ccccc3[n+]2C)cc1	A3A deaminase 58 | A3A conf 68 | UDG A3A counter inactive
CC[N+]1(CC(O)COC2CC(C)CC(C)(C)C2)CCOCC1 (stereo not given)	A3A deaminase 43 | A3A conf 75 | UDG A3A counter inactive
CC1(C)CC2CC(C)(CN2S(=O)(=O)c2cccc(C(=O)OCC(=O)NC(N)=O)c2)C1 (stereo not given)	A3A deaminase 54 | A3A conf inactive
CN(C)c1ccc(C=NNC(=O)CCc2nc3ccccc3[nH]2)cc1	none (no result: A3A deaminase, JMJD2C inh, APOBEC3G inh)
O=C(c1cc2ncc(Br)cn2n1)N1CCN(C(=O)c2ccco2)CC1	A3A deaminase 42 | A3A conf 34 | UDG A3A counter inactive
O=C(O)COc1ccccc1C=NNC(=O)c1cc2ccccc2cc1O	none (no result: A3A deaminase, JMJD2C inh, APOBEC3G inh)
O=C(COC(=O)Cc1cccc(C(F)(F)F)c1)Nc1cccc2ccccc12	A3A deaminase 41 | A3A conf inactive | UDG A3A counter inactive
CCN(C(=O)COc1nc(C)cc(C)c1C#N)c1ccccc1	A3A deaminase 59 | A3A conf inactive
COc1ccccc1-c1noc(CCC(=O)NC2CCCC2)n1	A3A deaminase 45 | A3A conf inactive | UDG A3A counter inactive
COc1cccc2sc(Nc3nc(-c4ccncc4)cs3)nc12	A3A deaminase 45 | A3A conf 24 | UDG A3A counter inactive
Cc1cccc(OCC(=O)NN=C/C=C/c2ccco2)c1	none (no result: A3A deaminase, JMJD2C inh, APOBEC3G inh)
CC(C)C(NC(=O)COc1ccc2ccccc2c1)C(=O)NN=C/C=C/c1ccccc1 (stereo not given)	none (no result: A3A deaminase, JMJD2C inh, APOBEC3G inh)
COc1cccc(C2C3=C(CCCC3=O)Nc3[nH]n(-c4ccccc4)c(=O)c32)c1 (stereo not given)	none
C=CCN=C1N[C@@H](c2ccccc2)C(C(=O)OC)=C(C)N1CC	A3A deaminase 66 | A3A conf 58 | UDG A3A counter inactive
COc1ccccc1C=NNC(=O)c1cccc(NC(=O)c2ccccc2Cl)c1	none (no result: A3A deaminase, JMJD2C inh, APOBEC3G inh)
CCN1C(=NCCCOC(C)C)N[C@@H](c2ccccc2)[C@H](C(=O)OC)[C@H]1C	A3A deaminase 44 | A3A conf 61 | UDG A3A counter inactive
O=C(O)c1cc(NN=Cc2c[nH]c3ccccc23)ccc1Cl	none (no result: A3A deaminase, JMJD2C inh, APOBEC3G inh)
O=c1[nH]c2ccc(Cl)cc2c(=O)n1Cc1ccco1	none
CCN1CCN(c2ccc(S(=O)(=O)N3CCOCC3)cc2NC(=O)C(C)Oc2ccc(Cl)cc2)CC1 (stereo not given)	A3A deaminase 56 | A3A conf 44 | UDG A3A counter inactive
O=C(NC1CCCC1)C(c1ccccn1)N(C(=O)c1csnn1)c1ccc(F)cc1 (stereo not given)	A3A deaminase 72 | A3A conf inactive | UDG A3A counter inactive
CC(=NNC(=O)CCc1c[nH]c2ccccc12)c1ccc([N+](=O)[O-])cc1	none (no result: A3A deaminase, JMJD2C inh, APOBEC3G inh)
COC(=O)c1ccc(-c2ccc(C=NNC(=O)Cc3nnc(N)s3)o2)cc1	none (no result: A3A deaminase, JMJD2C inh, APOBEC3G inh)
CC[n+]1c(/C=C/N(C)c2ccccc2)n(-c2ccccc2)c2ccc(-c3nc4ccccc4s3)cc21	A3A deaminase 61 | A3A conf 48
C=CCOc1c(Br)cc(C=NNC(=O)Cc2ccc(C(F)(F)F)cc2[N+](=O)[O-])cc1OC	none (no result: A3A deaminase, JMJD2C inh, APOBEC3G inh)
CC1(C)Oc2ccc3ccc(=O)oc3c2-c2cnoc21	A3A deaminase 51 (no result: UCH37 DUB inh) | A3A conf 72 | UDG A3A counter inactive
O=C(C1CCC1)N1CCN(S(=O)(=O)c2ccc(F)cc2)CC1	A3A deaminase 46 | A3A conf inactive
CN(Cc1ccccc1)C1=CC(=[N+]2CCCCC2)CC(C)(C)C1	A3A deaminase 68 | A3A conf 73 | UDG A3A counter inactive
Cc1c(C(=O)OCC[N+]2(C)CCCCC2)oc2ccccc12	A3A deaminase 77 | A3A conf 77 | UDG A3A counter inactive
COc1ccccc1OCC(=O)N/N=C/C=C/c1ccc([N+](=O)[O-])o1	A3A deaminase 45 (no result: UCH37 DUB inh) | A3A conf 19 | UDG A3A counter inactive
CSc1nc(-c2ccco2)nn1C(=O)Cc1ccccc1	A3A deaminase 94 | A3A conf inactive | UDG A3A counter inactive
CCN(CC)c1ccc2nc3ccccc3[n+](CC)c2c1	A3A deaminase 79 (no result: UCH37 DUB inh) | A3A conf 82 | UDG A3A counter inactive
CCN1CCN(c2ccc(S(=O)(=O)N3CCOCC3)cc2NC(=O)/C=C/c2ccc(C)cc2)CC1	none
